One may read the IC50 as the concentration at which inhibition is half-maximal. Usually IC90 stands for the concentration needed for an effect of 90%. A low value points to an effect from little substance.

Consider 13 compounds from publication PMC2982901 (Cancer chemotherapy and pharmacology, 2010).

One series relates to SF-295 xenografts. The conditions noted are these: SF-295 xenograft, i.p. 5/2/5 schedule vs irinotecan i.v. Q4D×3.
For a further series, the system named is HT29 xenografts. Conditions: HT29 xenograft, i.p. 5/2/5 schedule vs irinotecan i.v. Q4D×3.
A further series has as its system NCI-H460 xenografts. The conditions noted are these: NCI-H460 xenograft, i.p. 5/2/5 schedule vs irinotecan i.v. Q4D×3.
In a further series the test system is Panc-1 xenografts. Conditions: Panc-1 xenograft; for Median T–C: two tumor volume doublings.
For series [1], the system named is Panc-1 cells. Put plainly: Growth inhibition assay, Panc-1 cells. It counts as cell-based, human. Conditions: for IC50 vs. BACPT: ratio of IC50 to that of BACPT; for IC90 vs. BACPT: ratio of IC90 to that of BACPT.
Series [2] concerns IMR-32 neuroblastoma cell line. The experiment in a line: Growth inhibition assay, IMR-32 neuroblastoma cells. It counts as cell-based, human.
In series [3] the test system is NGP neuroblastoma cell line. The experiment in a line: Growth inhibition assay, NGP neuroblastoma cells. It counts as cell-based, human.
The next series relates to IMR-32 histocultures. The experiment in a line: Histoculture assay, IMR-32. It counts as cell-based, human. The conditions noted are these: hypoxic (1.5% O2) and acidic (pH 6.8), results not shown.
For series [4], the system named is SK-N-MC neuroblastoma cell line. The experiment in a line: Growth inhibition assay, SK-N-MC neuroblastoma cells. Format: cell-based, human.
The subject of the next series is MCF-7 cells. Conditions: MCF-7 cells cultured at pH 6.8 vs. 7.4; cited from earlier work.
For series [5], the system named is SK-N-BE(2c) neuroblastoma cell line. Put plainly: Growth inhibition assay, SK-N-BE. Format: cell-based, human.
In series [6] the test system is Panc-1 cells. The experiment in a line: Drug interaction assay with gemcitabine in Panc-1 cells. It counts as cell-based, human. Conditions: for Dose reduction index: gemcitabine followed 24 h by BACPT, Panc-1. An outline of the steps:
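Panc-1 cells were grown in DMEM with 10% FBS and seeded at 3,000 cells/well. Gemcitabine was given first, then the test compound 24 h later. Exposure was 3 days, followed by 2 days in drug-free medium. Survival was read by ATP assay, with seven dose levels per curve in triplicate. Interaction was analysed by the Chou combination-index method as a function of fraction affected (fa = 0.5 is the IC50).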

Setting [7] is: 8.0 mg/kg i.p., 5/2/5 schedule, 8 mg/kg.
Where [8] appears, read: read-out: IC50 (nM) pH 6.8, pH 6.8.
Where [9] appears, read: read-out: IC50 (nM) pH 7.4, pH 7.4.
Setting [10] is: 60 mg/kg i.v., Q4D×3 schedule, 60 mg/kg.

Values joined by “and” are separate entries in the source; they are usually repeats but may differ in a detail not shown here. Equal entries are not always repeated. Where two headings read alike, the source gives them in different places.

Regarding “7-butyl-10-amino-camptothecin-(20S) β-alanine-lysine [BACPTDP]”, the “antitumor activity relative to irinotecan” value with SF-295 xenografts, with HT29 xenografts and in the series on NCI-H460 xenografts was “comparable to irinotecan” each time. For the same compound, the “Median survival” value with Panc-1 xenografts (4.5 mg/kg i.p., 5/2/5 schedule) is 27.4 ± 2.0 days; with Panc-1 xenografts (setting [7]), 67 days and 66.7 ± 7.8 days. Moreover, the TFS with Panc-1 xenografts (4.5 mg/kg i.p., 5/2/5 schedule) is reported as 0. Also, the “Median T–C” value in the series with Panc-1 xenografts (4.5 mg/kg i.p., 5/2/5 schedule) is 10.9 days; in the series on Panc-1 xenografts (8.0 mg/kg i.p., 5/2/5 schedule), 60.0 days. In the series with Panc-1 xenografts (setting [7]), the “TFS (tumor-free animals at 95 days)” value was 2/6 and 2.
`Nc1ncn([C@@H]2O[C@H](CO)[C@@H](O)[C@H]2O)c(=O)n1` [5-Azacytidine] returned an IC50 in the series on Panc-1 cells [1] (Homo sapiens, PANC-1) of 68800 nM. For the same compound, in the series with Panc-1 cells [1] (Panc-1 cells), the “IC90 (nM)” value is given as “not achieved” and the “IC50 vs. BACPT” value is reported as 16,916.
In the series on Panc-1 cells [1] (Homo sapiens, PANC-1), `O=c1[nH]cc(F)c(=O)[nH]1` [5-Flurouracil] showed an IC50 of 9180 nM and an IC90 of 97600 nM. Besides, in the series with Panc-1 cells [1] (Panc-1 cells), the “IC50 vs. BACPT” value is on record as 2,257 and the “IC90 vs. BACPT” value is on record as 1,136.
In the case of `CCCCc1c2c(nc3ccc(N)cc13)-c1cc3c(c(=O)n1C2)COC(=O)C3(O)CC` (stereo not drawn) [BACPT, 7-Butyl-10-amino-camptothecin], the “Fold increase at acidic pH” value in series [2] (IMR-32, pH 6.8 vs 7.4) came out at 12; in series [3] (pH 6.8 vs 7.4) it was 49; in series [4] (pH 6.8 vs 7.4), 8; in series [5] (pH 6.8 vs 7.4) it was 5. Also, the IC50 in series [2] (read-out: IC50 (nM) pH 6.8, IMR-32, pH 6.8) turned out to be 127 nM; in series [2] (read-out: IC50 (nM) pH 7.4, IMR-32, pH 7.4) it was 1390 nM; in series [3] (setting [8]), 26 nM; in series [3] (setting [9]), 1290 nM; with IMR-32 histocultures it was 200 nM; in series [4] (setting [9]) it was 0.001 nM. Further, the IC50 was 0.019 nM in series [5] (setting [8]), 0.099 nM in series [5] (setting [9]) and 4 nM in the series with Panc-1 cells [1] (Panc-1 cells). The “increase in potency at acidic pH” value in the series on MCF-7 cells is about 15 fold. Moreover, it took 86 nM to reach the 90% level with Panc-1 cells [1] (Panc-1 cells) (IC90). In addition, the “IC50 vs. BACPT” value in the series with Panc-1 cells [1] (Panc-1 cells) was 1. Further, the “IC90 vs. BACPT” value in the series on Panc-1 cells [1] (Panc-1 cells) turned out to be 1. Moreover, the Dose reduction index was 2.0 in the series on Panc-1 cells [6] (Fraction affected 0.2); 5.3 in the series with Panc-1 cells [6] (Fraction affected 0.3); 11.0 in the series on Panc-1 cells [6] (Fraction affected 0.4); 38.0 in the series on Panc-1 cells [6] (Fraction affected 0.6); 69.1 with Panc-1 cells [6] (Fraction affected 0.7); 133.8 in the series with Panc-1 cells [6] (Fraction affected 0.8). In the series with Panc-1 cells [6] (Panc-1, molar ratio 100:1 gemcitabine:BACPT, median effect analysis), the “interaction in combination with gemcitabine (combination index)” value is listed as “additive (CI = 1) to synergistic (CI < 1)”.
Consider `CCc1c2c(nc3ccc(OC(=O)N4CCC(N5CCCCC5)CC4)cc13)-c1cc3c(c(=O)n1C2)COC(=O)[C@]3(O)CC` [CPT-11, irinotecan], for which the “Maximum body weight loss (%)” value amounted to 2% in the series on Panc-1 xenografts (40 mg/kg i.v., Q4D×3 schedule) and 6% in the series with Panc-1 xenografts (60 mg/kg i.v., Q4D×3 schedule). In addition, the “Median survival” value was determined as 35.0 ± 9.3 days in the series with Panc-1 xenografts (40 mg/kg i.v., Q4D×3 schedule) and 31.4 ± 1.5 days in the series on Panc-1 xenografts (setting [10]). Moreover, the TFS is reported as 0 with Panc-1 xenografts (40 mg/kg i.v., Q4D×3 schedule); 0 in the series with Panc-1 xenografts (60 mg/kg i.v., Q4D×3 schedule); “no tumor-free animals” with Panc-1 xenografts (setting [10]).
As for `Cc1nc(Nc2ncc(C(=O)Nc3c(C)cccc3Cl)s2)cc(N2CCN(CCO)CC2)n1` [Dasatinib], in the series with Panc-1 cells [1] (Homo sapiens, PANC-1), the IC50 was 6890 nM and the IC90 came out at 13200 nM. In the series with Panc-1 cells [1] (Panc-1 cells), the “IC50 vs. BACPT” value is 1,693 and the “IC90 vs. BACPT” value is reported as 154.
`Nc1ncn([C@H]2C[C@H](O)[C@@H](CO)O2)c(=O)n1` [Decitabine] displayed an IC50 in the series on Panc-1 cells [1] (Homo sapiens, PANC-1) of 69000 nM. Moreover, in the series on Panc-1 cells [1] (Panc-1 cells), the “IC90 (nM)” value is “not achieved” and the “IC50 vs. BACPT” value is recorded as 16,963.
Consider `C#Cc1cccc(Nc2ncnc3cc(OCCOC)c(OCCOC)cc23)c1` [Erlotinib], for which the “IC50 (nM)” value in the series with Panc-1 cells [1] (Panc-1 cells) was “inactive”.
Consider `COc1cc([C@@H]2c3cc4c(cc3[C@@H](O[C@@H]3O[C@@H]5CO[C@@H](C)O[C@H]5[C@H](O)[C@H]3O)[C@H]3COC(=O)[C@H]23)OCO4)cc(OC)c1O` [Etoposide], for which, in the series on Panc-1 cells [1] (Homo sapiens, PANC-1), the IC50 worked out at 651 nM and the concentration for an effect of 90% (IC90) turned out to be 8750 nM. In the series with Panc-1 cells [1] (Panc-1 cells), the “IC50 vs. BACPT” value amounted to 160 and the “IC90 vs. BACPT” value was 102.
Consider `Nc1ccn([C@@H]2O[C@H](CO)[C@@H](O)C2(F)F)c(=O)n1` [Gemcitabine], for which half-maximal inhibition with Panc-1 cells [1] (Homo sapiens, PANC-1) (IC50) required 23 nM. In the series on Panc-1 cells [1] (Homo sapiens, PANC-1), this compound gave an IC90 of 117 nM. Besides, the “IC50 vs. BACPT” value in the series with Panc-1 cells [1] (Panc-1 cells) came out at 6. Further, the “IC90 vs. BACPT” value in the series with Panc-1 cells [1] (Panc-1 cells) came out at 1. Further, the Dose reduction index in the series on Panc-1 cells [6] (Fraction affected 0.2) was found to be 1.0; with Panc-1 cells [6] (Fraction affected 0.3), 1.6; in the series with Panc-1 cells [6] (Fraction affected 0.4) it was 2.3; in the series on Panc-1 cells [6] (Fraction affected 0.5 (IC50)), 3.1; in the series on Panc-1 cells [6] (Fraction affected 0.6), 3.9; with Panc-1 cells [6] (Fraction affected 0.7), 4.8. The Dose reduction index in the series with Panc-1 cells [6] (Fraction affected 0.8) worked out at 5.8.
The compound `CCc1c2c(nc3ccc(O)cc13)-c1cc3c(c(=O)n1C2)COC(=O)[C@]3(O)CC` [SN-38] had an IC50 in the series on IMR-32 histocultures of 10000 nM.
Consider `Cn1nnc2c(C(N)=O)ncn2c1=O` [Temozolomide], for which the “IC50 (nM)” value in the series with Panc-1 cells [1] (Panc-1 cells) was “inactive”.
Regarding `CCC1=C[C@@H]2CN(C1)Cc1c([nH]c3ccccc13)[C@@](C(=O)OC)(c1cc3c(cc1OC)N(C)[C@H]1[C@@](O)(C(=O)OC)[C@H](OC(C)=O)[C@]4(CC)C=CCN5CC[C@]31[C@@H]54)C2` [Vinorelbine], 103 nM corresponded to half-maximal inhibition in the series with Panc-1 cells [1] (Homo sapiens, PANC-1) (IC50). Moreover, in the series on Panc-1 cells [1] (Panc-1 cells), the “IC90 (nM)” value is “not achieved” and the “IC50 vs. BACPT” value is 25.
